We go through 1 compound from ChEMBL document CHEMBL5705902, “Role of G Protein-Coupled Receptor Kinases 2 and 3 in μ-Opioid Receptor Desensitization and Internalization” (Mol Pharmacol, 2015).

The target in experiment [1] is Mu-type opioid receptor (Rattus norvegicus) (UniProt P33535). Kind of experiment: Inhibition of MOPr desensitization in wistar rat LC neuron cells assessed as reduction in the endomorphin-2 induced desensitization at 30 uM incubated for 15 mins before. The experiment is classed as functional, cell-based. The method, boiled down:
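Whole-cell patch clamp of GIRK currents in locus coeruleus slices from male Wistar rats (5–8 weeks). Inhibitor was given at least 15 min before and during the agonist, all drugs by superfusion. Percent desensitization was taken over 10 min of opioid agonist application. Met-Enk n = 5, endomorphin-2 n = 6; ANOVA.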
Target sequence in this assay (P33535 whole entry, the tested form may be a part): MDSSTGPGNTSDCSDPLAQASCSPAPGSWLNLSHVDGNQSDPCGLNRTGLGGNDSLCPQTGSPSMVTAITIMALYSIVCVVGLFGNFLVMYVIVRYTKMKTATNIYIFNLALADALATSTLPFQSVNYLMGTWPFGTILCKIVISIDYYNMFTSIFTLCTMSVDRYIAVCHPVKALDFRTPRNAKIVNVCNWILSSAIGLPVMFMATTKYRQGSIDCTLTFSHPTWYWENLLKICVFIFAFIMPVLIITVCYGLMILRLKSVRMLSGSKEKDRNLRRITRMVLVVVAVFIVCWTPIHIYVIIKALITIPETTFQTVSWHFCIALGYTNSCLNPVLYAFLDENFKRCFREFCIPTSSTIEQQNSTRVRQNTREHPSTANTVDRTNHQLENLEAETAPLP

The target is the same in experiment [2]. Description: Inhibition of MOPr desensitization in wistar rat LC neuron cells assessed as reduction in the Met-Enk induced desensitization at 30 uM incubated for 15 mins before in the presence of SP600125. In kind it is functional, cell-based.
Target sequence in this assay (P33535 whole entry, the tested form may be a part): as above
Experiment [3] shares this target. Kind of experiment: Inhibition of HA-tagged rat MOPr in HEK293 cells assessed as DAMGO induced MOPr phosphorylation at Ser375 level at 30 uM preincubated for 30 mins by western blot analysis. In kind it is functional, cell-based. The method, boiled down:
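Serum-starved HEK 293 cells stably expressing HA-rat MOPr were pretreated with inhibitor for 30 min, then DAMGO 10 μM for 5 min. Receptor was enriched on WGA-agarose overnight at 4°C and blotted for pSer375. Densitometry was done in duplicate and normalized to total HA-MOPr; n = 3.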
Target sequence in this assay (P33535 whole entry, the tested form may be a part): as above

Experiment [4] has as its target Mu-type opioid receptor (Homo sapiens) (UniProt P35372). Kind of experiment: Inhibition of HA-tagged MOPr (unknown origin) stably expressed in human U2OS cells assessed as reduction in DAMGO induced large recruitment of arrestin-3 translocation at 30 uM preincubated for 30 mins by DiscoveRx PathHunter assay. The experiment is classed as functional, cell-based. In outline:
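PathHunter U2OS cells stably express tagged human MOPr and tagged arrestin-3. Recruitment reconstitutes β-galactosidase, read by luminescence. DAMGO 10 μM was applied for 90 min, with inhibitor (30 μM) added 30 min before; n = 3.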

Experiment [5] deals with Mu-type opioid receptor (Rattus norvegicus) (UniProt P33535). Kind of experiment: Inhibition of HA-tagged rat MOPr in HEK293 cells assessed as reduction in DAMGO induced MOPr internalization level at 30 uM preincubated for 30 mins by ELISA method. The experiment is classed as functional, cell-based. In outline: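 Surface HA-MOPr in HEK 293 cells was prelabeled with anti-HA for 1 h at 4°C, then inhibitor (3 or 30 μM) was given for 30 min at 37°C, then DAMGO 10 μM at 37°C. Surface receptor was measured by ELISA and normalized to cells not exposed to DAMGO; n = 3–4.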
Target sequence in this assay (P33535 whole entry, the tested form may be a part): as above

In experiment [6] the target is Ribosomal protein S6 kinase alpha-5 (Homo sapiens) (UniProt O75582). Kind of experiment: Inhibition of human MSK1 assessed as remaining activity at 1 uM in presence of 32ATP relative to control. The method, boiled down: (§1)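 Express panel of 52 purified human kinases run in vitro. Kinase activity was measured directly by a radioactive filter-binding assay with ³²ATP, at ATP levels at or below each kinase's calculated Km for ATP. The compound was tested at 1 μM. Each assay was run in duplicate, and activity is given as the mean percentage (with S.D.) of activity without inhibitor.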
Chain of Ribosomal protein S6 kinase alpha-5 (Homo sapiens) (O75582 whole entry, looked up): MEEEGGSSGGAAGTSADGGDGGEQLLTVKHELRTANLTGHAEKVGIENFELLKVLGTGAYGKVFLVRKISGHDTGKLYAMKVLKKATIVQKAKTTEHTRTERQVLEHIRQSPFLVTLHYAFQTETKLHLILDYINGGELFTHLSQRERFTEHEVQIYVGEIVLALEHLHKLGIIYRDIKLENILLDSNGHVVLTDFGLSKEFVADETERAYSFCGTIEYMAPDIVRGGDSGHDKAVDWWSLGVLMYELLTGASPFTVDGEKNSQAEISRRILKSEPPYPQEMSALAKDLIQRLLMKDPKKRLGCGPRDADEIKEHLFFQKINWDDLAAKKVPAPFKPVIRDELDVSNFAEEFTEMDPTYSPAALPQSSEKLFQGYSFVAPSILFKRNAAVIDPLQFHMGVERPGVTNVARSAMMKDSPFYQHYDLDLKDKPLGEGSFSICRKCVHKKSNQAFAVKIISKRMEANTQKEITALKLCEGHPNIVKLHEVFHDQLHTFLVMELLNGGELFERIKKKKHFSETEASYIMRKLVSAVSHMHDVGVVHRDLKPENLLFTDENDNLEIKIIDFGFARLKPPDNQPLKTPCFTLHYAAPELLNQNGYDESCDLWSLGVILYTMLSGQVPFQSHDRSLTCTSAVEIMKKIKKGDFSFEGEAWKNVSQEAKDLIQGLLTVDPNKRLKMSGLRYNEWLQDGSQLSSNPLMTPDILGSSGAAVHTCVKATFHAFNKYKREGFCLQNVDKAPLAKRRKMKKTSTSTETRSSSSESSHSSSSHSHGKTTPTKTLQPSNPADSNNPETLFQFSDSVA

The target in experiment [7] is Ribosomal protein S6 kinase beta-1 (Homo sapiens) (UniProt P23443). Description: Inhibition of human S6K1 assessed as remaining activity at 1 uM in presence of 32ATP relative to control. In outline:
as §1

Experiment [8] deals with Mitogen-activated protein kinase 1 (Homo sapiens) (UniProt P28482). Description: Inhibition of human ERK2 assessed as remaining activity at 1 uM in presence of 32ATP relative to control. The method, boiled down:
as §1

Experiment [9] has as its target RAC-alpha serine/threonine-protein kinase (Homo sapiens) (UniProt P31749). Kind of experiment: Inhibition of human PKBa assessed as remaining activity at 1 uM in presence of 32ATP relative to control. In outline: as §1
Experiment [10] concerns the target Receptor tyrosine-protein kinase erbB-4 (Homo sapiens) (UniProt Q15303). Kind of experiment: Inhibition of human HER4 assessed as remaining activity at 1 uM in presence of 32ATP relative to control. In outline:
as §1

The target of experiment [11] is Casein kinase I isoform delta (Homo sapiens) (UniProt P48730). Kind of experiment: Inhibition of human CK1delta assessed as remaining activity at 1 uM in presence of 32ATP relative to control. The method, boiled down:
(§2)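 Express screen of 52 purified human kinases run as a radioactive filter-binding assay with 32ATP, at 1 μM inhibitor. ATP was at or below each kinase's calculated Km. Activity is given as percent of the activity without inhibitor. Run in duplicate; mean with S.D.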

For experiment [12], the target named is Myosin light chain kinase, smooth muscle (Homo sapiens) (UniProt Q15746). Description: Inhibition of human SmMLCK assessed as remaining activity at 1 uM in presence of 32ATP relative to control. In outline: as §1
The target in experiment [13] is Dual specificity protein kinase TTK (Homo sapiens) (UniProt P33981). Description: Inhibition of human TTK assessed as remaining activity at 1 uM in presence of 32ATP relative to control. The method, boiled down: as §1
Chain of Dual specificity protein kinase TTK (Homo sapiens) (P33981 whole entry): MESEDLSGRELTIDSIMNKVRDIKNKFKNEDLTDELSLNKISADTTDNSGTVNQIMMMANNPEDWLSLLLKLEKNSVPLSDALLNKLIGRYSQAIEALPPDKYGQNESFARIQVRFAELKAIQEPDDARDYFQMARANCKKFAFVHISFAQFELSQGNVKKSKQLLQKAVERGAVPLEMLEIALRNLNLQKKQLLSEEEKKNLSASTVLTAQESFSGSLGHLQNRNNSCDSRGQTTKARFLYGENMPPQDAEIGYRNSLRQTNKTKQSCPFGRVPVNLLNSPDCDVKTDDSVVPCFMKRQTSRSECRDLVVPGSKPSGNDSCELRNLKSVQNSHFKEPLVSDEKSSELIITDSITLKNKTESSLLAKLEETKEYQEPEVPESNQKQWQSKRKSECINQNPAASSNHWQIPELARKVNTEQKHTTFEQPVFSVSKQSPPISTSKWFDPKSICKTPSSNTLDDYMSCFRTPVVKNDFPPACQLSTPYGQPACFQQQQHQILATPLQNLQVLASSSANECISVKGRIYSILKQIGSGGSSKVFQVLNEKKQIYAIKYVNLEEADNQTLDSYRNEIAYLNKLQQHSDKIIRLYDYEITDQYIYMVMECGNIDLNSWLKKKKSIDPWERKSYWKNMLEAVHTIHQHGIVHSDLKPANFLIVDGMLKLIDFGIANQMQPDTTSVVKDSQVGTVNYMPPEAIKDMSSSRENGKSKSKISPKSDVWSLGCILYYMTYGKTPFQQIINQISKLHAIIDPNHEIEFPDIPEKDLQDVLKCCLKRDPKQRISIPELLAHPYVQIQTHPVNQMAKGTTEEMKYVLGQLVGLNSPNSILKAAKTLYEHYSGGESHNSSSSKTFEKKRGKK
Experiment [14] deals with SRSF protein kinase 1 (Homo sapiens) (UniProt Q96SB4). Kind of experiment: Inhibition of human SRPK1 assessed as remaining activity at 1 uM in presence of 32ATP relative to control. In outline:
as §1

Experiment [15] addresses Interleukin-1 receptor-associated kinase 4 (Homo sapiens) (UniProt Q9NWZ3). Kind of experiment: Inhibition of human IRAK4 assessed as remaining activity at 1 uM in presence of 32ATP relative to control. In outline:
as §1

The target of experiment [16] is Eukaryotic elongation factor 2 kinase (Homo sapiens) (UniProt O00418). Kind of experiment: Inhibition of human EF2K assessed as remaining activity at 1 uM in presence of 32ATP relative to control. In outline:
as §2

Experiment [17] addresses Serine/threonine-protein kinase PLK1 (Homo sapiens) (UniProt P53350). Kind of experiment: Inhibition of human PLK1 assessed as remaining activity at 1 uM in presence of 32ATP relative to control. The method, boiled down:
as §1

Experiment [18] concerns the target Serine/threonine-protein kinase pim-1 (Homo sapiens) (UniProt P11309). Kind of experiment: Inhibition of human PIM1 assessed as remaining activity at 1 uM in presence of 32ATP relative to control. In outline: as §1
Experiment [19] has as its target Dual specificity tyrosine-phosphorylation-regulated kinase 1A (Homo sapiens) (UniProt Q13627). Description: Inhibition of human DYRK1A assessed as remaining activity at 1 uM in presence of 32ATP relative to control. In outline:
as §2

Experiment [20] concerns the target Protein kinase C (PKC) (Homo sapiens) (UniProt O94806+P41743+P17252+P05129+Q05655+P05771+Q05513+Q02156+P24723+Q15139+Q04759). Description: Inhibition of PKC (unknown origin) at 1 uM in presence of 32ATP relative to control. The experiment is classed as protein assay. The method, boiled down:
as §2

Experiment [21] has as its target c-Jun N-terminal kinase, JNK (Homo sapiens) (UniProt P45983+P53779+P45984). Description: Inhibition of JNK (unknown origin) at 1 uM in presence of 32ATP relative to control. The experiment is classed as protein assay. The method, boiled down:
as §2

The next experiment is filed under the species Homo sapiens. Description: Inhibition of CAMKK (unknown origin) at 1 uM in presence of 32ATP relative to control. The method, boiled down:
as §2

In experiment [22] the target is G protein-coupled receptor kinase 3 (Homo sapiens, UniProt P35626). Description: Inhibition of human GRK3 in the presence of ATP.
Experiment [23] addresses Mu-type opioid receptor (Rattus norvegicus) (UniProt P33535). Description: Inhibition of MOPr desensitization (unknown origin) assessed as drop in maximum morphine response at 30 uM incubated for 15 mins relative to control.
Target sequence in this assay (P33535 whole entry, looked up, the tested form may be a part): as the sequence (P33535 whole entry, the tested form may be a part) above

pIC50: −log10 of the molar value. Active and inactive are the calls of the source. The calls are words filed in the database; no cut-off is given here.

Chain of Receptor tyrosine-protein kinase erbB-4 (Homo sapiens) (Q15303 whole entry): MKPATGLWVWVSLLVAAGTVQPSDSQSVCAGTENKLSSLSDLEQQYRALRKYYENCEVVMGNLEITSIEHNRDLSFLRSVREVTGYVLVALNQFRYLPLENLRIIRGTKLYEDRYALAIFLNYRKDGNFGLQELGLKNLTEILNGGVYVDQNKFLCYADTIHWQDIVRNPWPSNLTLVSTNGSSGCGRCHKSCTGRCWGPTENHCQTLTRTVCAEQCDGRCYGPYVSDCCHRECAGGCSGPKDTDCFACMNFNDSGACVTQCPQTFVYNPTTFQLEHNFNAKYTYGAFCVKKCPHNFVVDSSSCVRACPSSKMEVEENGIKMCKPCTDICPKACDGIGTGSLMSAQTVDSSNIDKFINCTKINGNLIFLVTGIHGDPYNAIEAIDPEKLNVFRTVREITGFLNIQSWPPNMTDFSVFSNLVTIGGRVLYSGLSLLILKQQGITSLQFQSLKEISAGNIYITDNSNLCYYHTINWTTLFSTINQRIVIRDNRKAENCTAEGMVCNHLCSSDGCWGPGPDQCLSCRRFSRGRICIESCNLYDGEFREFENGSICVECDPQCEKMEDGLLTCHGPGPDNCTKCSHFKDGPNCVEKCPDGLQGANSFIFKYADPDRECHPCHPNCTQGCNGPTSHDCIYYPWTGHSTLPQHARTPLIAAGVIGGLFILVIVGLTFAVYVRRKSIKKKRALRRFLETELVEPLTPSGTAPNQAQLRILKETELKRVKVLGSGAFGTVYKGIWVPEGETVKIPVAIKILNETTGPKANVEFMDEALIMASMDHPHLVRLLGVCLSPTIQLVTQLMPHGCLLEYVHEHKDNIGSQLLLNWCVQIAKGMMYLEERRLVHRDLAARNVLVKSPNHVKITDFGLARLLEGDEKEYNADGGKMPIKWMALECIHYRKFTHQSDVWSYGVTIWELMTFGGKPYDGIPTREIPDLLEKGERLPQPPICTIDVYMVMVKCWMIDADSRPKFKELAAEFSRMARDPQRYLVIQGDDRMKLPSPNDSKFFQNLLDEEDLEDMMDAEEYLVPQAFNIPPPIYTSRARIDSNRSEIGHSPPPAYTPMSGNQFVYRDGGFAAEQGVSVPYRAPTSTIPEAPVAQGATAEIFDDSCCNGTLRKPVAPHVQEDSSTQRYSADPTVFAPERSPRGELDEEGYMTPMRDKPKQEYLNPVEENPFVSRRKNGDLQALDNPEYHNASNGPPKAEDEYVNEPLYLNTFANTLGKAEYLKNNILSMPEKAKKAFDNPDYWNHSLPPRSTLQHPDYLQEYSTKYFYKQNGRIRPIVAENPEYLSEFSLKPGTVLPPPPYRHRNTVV
Chain of RAC-alpha serine/threonine-protein kinase (Homo sapiens) (P31749 whole entry): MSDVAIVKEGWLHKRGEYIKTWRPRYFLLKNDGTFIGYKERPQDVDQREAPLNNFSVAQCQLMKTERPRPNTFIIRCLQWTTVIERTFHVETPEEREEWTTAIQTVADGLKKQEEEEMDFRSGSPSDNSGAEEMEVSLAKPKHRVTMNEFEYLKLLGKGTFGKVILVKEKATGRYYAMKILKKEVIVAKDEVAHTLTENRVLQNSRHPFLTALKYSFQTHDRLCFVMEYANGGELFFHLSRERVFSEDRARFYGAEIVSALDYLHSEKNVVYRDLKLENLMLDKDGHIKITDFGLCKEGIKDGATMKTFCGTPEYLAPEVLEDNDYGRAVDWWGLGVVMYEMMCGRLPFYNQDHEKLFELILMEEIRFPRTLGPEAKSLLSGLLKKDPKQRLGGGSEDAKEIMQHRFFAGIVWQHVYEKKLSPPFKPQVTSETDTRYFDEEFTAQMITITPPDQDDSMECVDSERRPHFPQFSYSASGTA
Chain of Casein kinase I isoform delta (Homo sapiens) (P48730 whole entry, looked up, canonical isoform): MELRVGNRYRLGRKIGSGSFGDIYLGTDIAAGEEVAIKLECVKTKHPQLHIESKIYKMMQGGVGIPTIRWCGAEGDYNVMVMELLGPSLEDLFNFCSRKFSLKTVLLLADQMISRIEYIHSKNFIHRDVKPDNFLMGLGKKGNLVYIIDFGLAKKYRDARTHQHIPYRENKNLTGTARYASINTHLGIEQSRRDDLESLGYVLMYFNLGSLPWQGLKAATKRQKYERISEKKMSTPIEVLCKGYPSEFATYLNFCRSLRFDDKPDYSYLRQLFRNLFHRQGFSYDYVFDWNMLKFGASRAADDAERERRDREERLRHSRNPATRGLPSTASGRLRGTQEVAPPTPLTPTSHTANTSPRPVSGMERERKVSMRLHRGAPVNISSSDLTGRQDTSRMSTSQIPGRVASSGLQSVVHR
Chain of Ribosomal protein S6 kinase beta-1 (Homo sapiens) (P23443 whole entry, looked up): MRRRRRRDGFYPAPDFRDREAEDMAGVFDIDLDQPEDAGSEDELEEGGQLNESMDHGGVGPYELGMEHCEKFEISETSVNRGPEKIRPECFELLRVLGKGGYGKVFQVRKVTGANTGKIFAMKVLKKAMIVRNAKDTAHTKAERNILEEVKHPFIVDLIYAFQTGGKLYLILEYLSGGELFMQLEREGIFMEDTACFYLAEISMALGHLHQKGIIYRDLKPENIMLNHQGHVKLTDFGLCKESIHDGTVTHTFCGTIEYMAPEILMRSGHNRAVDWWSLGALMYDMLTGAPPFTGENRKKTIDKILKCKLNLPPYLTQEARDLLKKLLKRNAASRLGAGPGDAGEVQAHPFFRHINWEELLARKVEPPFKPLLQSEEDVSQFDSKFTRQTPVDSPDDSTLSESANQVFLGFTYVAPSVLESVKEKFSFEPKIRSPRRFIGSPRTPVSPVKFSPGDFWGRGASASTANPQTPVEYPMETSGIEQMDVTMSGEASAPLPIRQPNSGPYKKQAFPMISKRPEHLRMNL

On to `Cn1c(CNc2cccc(C(=O)NCc3ccccc3C(F)(F)F)c2)nnc1-c1ccncc1`, for which the inhibition entry in experiment [1], in [3], in [4] and in experiment [5] was “Active” in each case. In addition, in [2], the inhibition entry is “inactive”. The Activity in [6] was 10%; in experiment [7], 47%; in experiment [8], 81%; in experiment [9], 83%; in experiment [10] it was 86%; in experiment [11], 86%. Further, the Activity was determined as 89% in experiment [12]; 89% in experiment [13]; 91% in experiment [14]; 96% in experiment [15]; 103% in experiment [16]; 106% in experiment [17]. For the same compound, the Activity came out at 107% in [18] and 112% in experiment [19]. Also, the inhibition was less than 20% in experiment [20], less than 20% in experiment [21], less than 20% in the experiment filed under Homo sapiens and 44% in [23]. Moreover, the pIC50 in experiment [22] is 6.54.
